{
  "source": "ChEMBL document CHEMBL4196194",
  "about": "“De Novo Design of α-Helical Lipopeptides Targeting Viral Fusion Proteins: A Promising Strategy for Relatively Broad-Spectrum Antiviral Drug Discovery” (J Med Chem, 2018)",
  "key": {"Influenza A virus [1]": {"test_system": "Influenza A virus", "conditions": "A/Puerto Rico/8/1934(H1N1), 0.1 to 1000 uM"}, "Influenza A virus [2]": {"test_system": "Influenza A virus", "assay": "Inhibition of influenza A virus infected in MDCK cells assessed as inhibition of viral load treated with compound at 2 to 5 hrs post-infection by RT-qPCR method based time of addition assay", "type": "functional, organism-based", "summary_of_the_method": "(§1)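 MDCK cells (2.0 × 10^5/well) washed with PBS, virus adsorbed (MOI 0.05) 60 min at 4 °C, washed, then compound present only during 0–10, 0–2, 2–5, 5–8 or 8–10 h postinfection; cultured in fresh medium to 10 h, total RNA extracted, viral load by absolute one-step RT-qPCR; triplicate, versus PBS control.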"}, "Influenza A virus [3]": {"test_system": "Influenza A virus", "assay": "Inhibition of influenza A virus infected in MDCK cells assessed as inhibition of viral load treated with compound at 5 to 8 hrs post-infection by RT-qPCR method based time of addition assay", "type": "functional, organism-based", "summary_of_the_method": "as §1"}, "Influenza A virus [4]": {"test_system": "Influenza A virus", "assay": "Inhibition of influenza A virus infected in MDCK cells assessed as inhibition of viral load treated with compound at 0 to 10 hrs post-infection by RT-qPCR method based time of addition assay", "type": "functional", "summary_of_the_method": "as §1"}, "Influenza A virus [5]": {"test_system": "Influenza A virus", "assay": "Antiviral activity against influenza A virus assessed as inhibition of viral replicon activity incubated for 30 hrs by firefly luciferase reporter gene assay", "type": "functional, organism-based", "summary_of_the_method": "(§2)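 HEK293T cells (2.5 × 10^4/well) transfected with plasmids for NP, PB1, PB2, PA plus p0LN-S-Luc firefly and pRL-SV40 Renilla reporters; serially diluted compound added 6 h post-transfection, luciferase read after 30 h by Dual-Glo. Activity = firefly/Renilla ratio; % inhibition normalized to positive and negative controls, curve-fitted; three independent measurements.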"}, "Influenza A virus [6]": {"test_system": "Influenza A virus", "conditions": "Hong Kong/8/1968(H3N2), 0.1 to 1000 uM"}, "Influenza A virus [7]": {"test_system": "Influenza A virus", "assay": "Inhibition of influenza A virus infected in MDCK cells assessed as inhibition of viral load treated with compound at 0 to 2 hrs post-infection by RT-qPCR method based time of addition assay", "type": "functional", "summary_of_the_method": "as §1"}, "[8]": {"assay": "Cytotoxicity in human HuH7 cells assessed as reduction in cell viability incubated for 48 hrs by CCK8 assay", "type": "cell-based, Huh-7", "summary_of_the_method": "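Huh-7 cells (1 × 10^5 cells/mL suspension seeded) grown 12 h at 37 °C, 5% CO2, then serially diluted peptide added for 48 h; untreated blank and Triton X-100 controls. CCK-8 added for 2 h, absorbance at 450 nm.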"}, "[9]": {"assay": "Inhibition of MERS-CoV spike protein-mediated cell-cell fusion in 293T/MERS/EGPF cells assessed as reduction in cell fusion incubated for 4 hrs by inverted fluorescence microscopy", "type": "cell-based, Middle East respiratory syndrome-related coronavirus", "summary_of_the_method": "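Huh-7 cells expressing DPP4 plated 5 × 10^4/well, 5 h at 37 °C; serially diluted peptide added, then 293T cells carrying MERS-CoV S and EGFP (or EGFP-only control cells), 1 × 10^4/well. After 4 h coculture at 37 °C, fused and unfused effector cells counted by fluorescence microscopy.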"}, "Influenza A virus [10]": {"test_system": "Influenza A virus", "assay": "Antiviral activity against influenza A virus Hong Kong/8/1968(H3N2) infected in HEK293T cells assessed as inhibition of viral replicon activity up to 20 uM incubated for 30 hrs by dual-Glo luciferase assay", "type": "functional, organism-based", "summary_of_the_method": "as §2"}, "Influenza A virus [11]": {"test_system": "Influenza A virus", "assay": "Antiviral activity against Influenza A virus (A/Puerto Rico/8/1934(H1N1)) infected in HEK293T cells assessed as inhibition of viral replicon activity up to 20 uM incubated for 30 hrs by dual-Glo luciferase assay", "type": "functional, organism-based", "summary_of_the_method": "as §2"}},
  "note": "Activity calls are given as the source filed them. No cut-off for these calls is given here. Where a SMILES comes first, the peptide text is derived from it. [ ]: non-standard residue; d: D form. The star is where a group is joined. Palmitoyl = CCCCCCCCCCCCCCCC(=O)*; βAla = NCCC(=O)O",
  "data": [
    {"smiles": "NC(=O)c1nc(F)cnc1O", "values": [
      {"measurement": "inhibition", "setting": "Influenza A virus [1]", "value": "inactive"},
      {"measurement": "inhibition", "setting": "Influenza A virus [2]", "value": "Active"},
      {"measurement": "inhibition", "setting": "Influenza A virus [3]", "value": "Active"},
      {"measurement": "inhibition", "setting": "Influenza A virus [4]", "value": "Active"},
      {"measurement": "IC50", "setting": "Influenza A virus [5]", "value": 26.2, "unit": "µM"},
      {"measurement": "inhibition", "setting": "Influenza A virus [5]", "value": "Dose-dependent effect"},
      {"measurement": "inhibition", "setting": "Influenza A virus [6]", "value": "inactive"},
      {"measurement": "inhibition", "setting": "Influenza A virus [7]", "value": "Active"}
    ]},
    {"smiles": "CC[C@H](C)[C@H](NC(=O)[C@H](Cc1ccc(O)cc1)NC(=O)[C@H](CO)NC(=O)[C@H](CCC(=O)O)NC(=O)[C@H](CCC(=O)O)NC(=O)[C@H](CC(C)C)NC(=O)[C@H](CCCCN)NC(=O)[C@H](CCCCN)NC(=O)[C@@H](NC(=O)[C@@H](NC(=O)[C@H](CCC(=O)O)NC(=O)[C@H](CCC(=O)O)NC(=O)[C@H](CC(C)C)NC(=O)[C@H](CCCCN)NC(=O)[C@H](CCCCN)NC(=O)[C@H](CCSC)NC(=O)[C@H](CCC(=O)O)NC(=O)[C@H](Cc1ccc(O)cc1)NC(=O)[C@H](CCC(=O)O)NC(=O)[C@H](CC(C)C)NC(=O)[C@H](CC(=O)O)NC(=O)[C@H](CC(C)C)NC(=O)[C@H](CC(C)C)NC(=O)[C@@H](NC(=O)[C@@H](NC(=O)[C@H](CC(N)=O)NC(=O)[C@@H](NC(=O)[C@H](CCC(N)=O)NC(=O)[C@@H](NC(=O)[C@H](CC(C)C)NC(=O)[C@H](CO)NC(C)=O)[C@@H](C)O)[C@@H](C)CC)[C@@H](C)O)[C@@H](C)O)C(C)C)C(C)C)C(=O)N[C@@H](CC(=O)O)C(=O)N[C@@H](CC(C)C)C(=O)N[C@@H](CCCCN)C(=O)N[C@@H](CCC(=O)O)C(=O)N[C@@H](CC(C)C)C(N)=O", "values": [
      {"measurement": "CC50 at 48 h", "setting": "[8]", "value": "> 100", "unit": "µM"},
      {"measurement": "EC50", "setting": "[9]", "value": 0.15, "unit": "µM"},
      {"measurement": "Activity", "setting": "Influenza A virus [10]", "value": "inactive"},
      {"measurement": "Activity", "setting": "Influenza A virus [11]", "value": "inactive"}
    ]},
    {"smiles": "CCCCCCCCCCCCCCCC(=O)NCCCC[C@H](NC(=O)CCNC(=O)[C@H](CCCCN)NC(=O)[C@H](CCCCN)NC(=O)[C@H](CO)NC(=O)[C@H](Cc1ccccc1)NC(=O)[C@H](CCC(=O)O)NC(=O)[C@H](CCC(=O)O)NC(=O)[C@H](Cc1ccccc1)NC(=O)[C@H](CCCCN)NC(=O)[C@H](CCCCN)NC(=O)[C@H](CO)NC(=O)[C@H](Cc1ccccc1)NC(=O)[C@H](CCC(=O)O)NC(=O)[C@H](CCC(=O)O)NC(=O)[C@H](Cc1ccccc1)NC(=O)[C@H](CCCCN)NC(=O)[C@H](CCCCN)NC(=O)[C@H](CO)NC(=O)[C@H](Cc1ccccc1)NC(=O)[C@H](CCC(=O)O)NC(=O)[C@H](CCC(=O)O)NC(=O)[C@H](Cc1ccccc1)NC(=O)[C@H](CCCCN)NC(=O)[C@H](CCCCN)NC(=O)[C@H](CO)NC(=O)[C@H](Cc1ccccc1)NC(=O)[C@H](CCC(=O)O)NC(=O)[C@H](CCC(=O)O)NC(=O)[C@H](Cc1ccccc1)NC(=O)[C@H](CCCCN)NC(=O)[C@H](CCCCN)NC(=O)[C@H](CO)NC(=O)[C@H](Cc1ccccc1)NC(=O)[C@H](CCC(=O)O)NC(=O)[C@H](CCC(=O)O)NC(=O)[C@H](Cc1ccccc1)NC(C)=O)C(N)=O", "note": "(Ac-FEEFSKKFEEFSKKFEEFSKKFEEFSKKFEEFSKK[βAla]K(Palmitoyl)-NH2)", "values": [
      {"measurement": "CC50 at 48 h", "setting": "[8]", "value": "> 100", "unit": "µM"},
      {"measurement": "EC50", "setting": "[9]", "value": 3.11, "unit": "µM"}
    ]}
  ]
}
